Measurements gathered from unrelated publications.
Technique: competition with immobilised ligand
RPS6KA6 C-terminal kinase domain: Ribosomal protein S6 kinase alpha-6, C-terminal kinase domain (RPS6KA6, Homo sapiens, UniProt Q9UK32)
RPS6KA6 N-terminal kinase domain: Ribosomal protein S6 kinase alpha-6, N-terminal kinase domain (RPS6KA6, Homo sapiens, UniProt Q9UK32)

| SMILES | target | test | conditions | remaining binding |
| --- | --- | --- | --- | --- |
| CN(C)c1nccc(-c2cnn3ncccc23)n1 | RPS6KA6 C-terminal kinase domain | binding | 1 µM | 100% |
| O=C(Nc1c[nH]nc1C(=O)NC1CCNCC1)c1cc(F)cc(F)c1 | RPS6KA6 C-terminal kinase domain | binding | 1 µM | 100% |
| C[C@@H]1CN(c2cc(-c3nn(C)c4ccc(OC5(C)CC5)cc34)ncn2)C[C@H](C)O1 | RPS6KA6 C-terminal kinase domain | cell-free assay | 1 µM | 79% |
| CN(C)c1nccc(-c2cnc3ncccn23)n1 | RPS6KA6 C-terminal kinase domain | binding | 1 µM | 90% |
| c1cncc(-c2cccc(Nc3nccc(NC4CCCCC4)n3)c2)c1 | RPS6KA6 N-terminal kinase domain | binding | 10 µM | 50% |
| COc1ncc2cc3ccccc3nc2c1C#N | RPS6KA6 C-terminal kinase domain | cell-free assay | 5 µM | 73% |
| COc1ccnn2ncc(-c3ccnc(N(C)C)n3)c12 | RPS6KA6 C-terminal kinase domain | binding | 1 µM | 100% |
| COc1cnc(Nc2cccc(S(N)(=O)=O)c2)nc1N1CCN(c2ccccc2)C(=O)C1 | RPS6KA6 N-terminal kinase domain | binding | 1 µM | 79% |
| CC1CCCN1c1nccc(-c2cnn3ncccc23)n1 (centres unmarked) | RPS6KA6 N-terminal kinase domain | binding | 1 µM | 99% |
| NS(=O)(=O)c1cc(NC(=O)C2(c3ccccc3Cl)CC2)ccc1Oc1cccc(Cl)c1 | RPS6KA6 N-terminal kinase domain | cell-free assay | 1 µM | 100% |
| CCN1CCN(Cc2ccc(C(=O)Nc3ccc(C)c(Oc4ccc5c(c4)CC(=O)N5)c3)cc2C(F)(F)F)CC1 | RPS6KA6 C-terminal kinase domain | binding | 1 µM | 89% |
| COc1cc(-c2cn(C3CCc4ccccc4N(CC(F)(F)F)C3=O)nn2)ccc1-n1ccc(C)n1 (centres unmarked) | RPS6KA6 N-terminal kinase domain | cell-free assay | 1 µM | 81% |
| O=C(c1ccc(Nc2nccc(-c3cc4ccccc4s3)n2)cc1)N1CCC(N2CCCC2)CC1 | RPS6KA6 N-terminal kinase domain | binding | 1 µM | 98% |
| CN(c1nccc(-c2cnn3ncccc23)n1)C1CC1 | RPS6KA6 N-terminal kinase domain | binding | 1 µM | 83% |
| Cn1nc(C(F)(F)F)cc1-c1cnc(N2CCc3cc(S(=O)(=O)Nc4c(F)cc(Cl)cc4F)cc(N4CCCC4=O)c32)nc1 | RPS6KA6 N-terminal kinase domain | cell-free assay | 1 µM | 85% |
| Cc1cnn2ncc(-c3ccnc(N(C)C)n3)c2c1 | RPS6KA6 C-terminal kinase domain | binding | 1 µM | 100% |

| SMILES | target | test | conditions | remaining binding |
| --- | --- | --- | --- | --- |
| Nc1ncc2c(n1)-c1c([nH]c3ccc(C#CC4CC4)cc13)CCCC2 | RPS6KA6 C-terminal kinase domain | binding | 1 µM | 91% |
| CCS(=O)(=O)c1cc2cc(C[C@@](O)(CC(C)(C)c3ccc(F)cc3C(N)=O)C(F)(F)F)[nH]c2cn1 | RPS6KA6 N-terminal kinase domain | cell-free assay | 1 µM | 100% |
| F[C@@H]1CCN(c2nccc(-c3cnn4ncccc34)n2)C1 | RPS6KA6 C-terminal kinase domain | binding | 1 µM | 92% |
| FC(F)(F)Oc1cccc(-c2cnc3ccc(-c4ccncc4)nn23)c1 | RPS6KA6 N-terminal kinase domain | binding | 5 µM | 64% |
| Cc1c(C(=O)O)cc(-c2ccc(C3CCNCC3)cc2)c2ccc(-c3ccc(C(F)(F)F)cc3)cc12 | RPS6KA6 C-terminal kinase domain | binding | 1 µM | 100% |
| N[C@H]1CCN(c2nccc(-c3cnn4ncccc34)n2)C1 | RPS6KA6 C-terminal kinase domain | binding | 1 µM | 86% |
| O=C(NCCCN1CCOCC1)c1ccc(Nc2ncc(Cl)c(-c3ccc(Cl)s3)n2)cc1 | RPS6KA6 N-terminal kinase domain | binding | 1 µM | 72% |
| O=C(O)c1cc(-c2ccc(C3CCNCC3)cc2)c2ccc(-c3ccc(C(F)(F)F)cc3)cc2c1 | RPS6KA6 N-terminal kinase domain | cell-free assay | 1 µM | 100% |
| O=C(c1ccc(Nc2ncc(Cl)c(-c3cc4ccccc4s3)n2)cc1)N1CCC(N2CCCC2)CC1 | RPS6KA6 C-terminal kinase domain | binding | 1 µM | 89% |
| CNC(=O)[C@@H]1CC[C@@H](n2c(-c3ccc4cnccc4c3)nc3ccc(C(=O)NCc4cccc(C(N)=O)c4)cc32)C1 | RPS6KA6 N-terminal kinase domain | binding | 1 µM | 100% |
| Cc1cnc(Nc2ccc(C(=O)N3CCC(N4CCCC4)CC3)cc2)nc1-c1cc2ccccc2s1 | RPS6KA6 N-terminal kinase domain | binding | 1 µM | 30% |
| COc1cnc(Nc2cccc(S(N)(=O)=O)c2)nc1N1CCN(c2ccccc2)CC1 | RPS6KA6 C-terminal kinase domain | binding | 1 µM | 69% |
| O=C(c1ccc(Nc2ncc(Cl)c(-c3ccc(Cl)s3)n2)cc1)N1CCC(N2CCCC2)CC1 | RPS6KA6 C-terminal kinase domain | binding | 1 µM | 83% |
| O=C(NCC1CCOCC1)c1n[nH]cc1NC(=O)c1c(F)cccc1F | RPS6KA6 N-terminal kinase domain | binding | 1 µM | 41% |
| O=C(NCCCN1CCOCC1)c1ccc(Nc2nccc(-c3cc4ccccc4s3)n2)cc1 | RPS6KA6 C-terminal kinase domain | binding | 1 µM | 35% |
| CN(C)C(=O)Cn1cc(-c2nc(C3(c4ccc(-c5cnc(N)nc5)cc4)CC3)no2)cn1 | RPS6KA6 N-terminal kinase domain | cell-free assay | 1 µM | 83% |
